Test results published in ChEMBL document CHEMBL3244368, “[3-(1,4-Cyclohexadienyl)-L-alanine,8-lysine]vasopressin: synthesis and some pharmacological properties” (J Med Chem, 1979).
Starred links: 1 amine or outer side, 2 acyl side, 3 side chain; linkers in the order of their positions; H or OH if unused. Positions of bridges follow the written chain, without caps; N, C: chain ends. Non-standard residues stand in square brackets, D forms with d. Residues, ends and D or L forms follow the SMILES beside them. X1 = O=C([C@H](CC1=CCC=CC1)N[*:1])[*:2]; 2Thi = N[C@@H](Cc1cccs1)C(=O)O

Experiments:
Gallus gallus = organism: Gallus gallus; assay: Vasodepressor activity in chicken; assay type: functional
Rattus norvegicus [1] = assay: Antidiuretic activity in iv dosed water loaded rat; assay type: functional, Urine
Outline: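 Water-loaded rats under ethanol anesthesia, peptide given intravenously. Potency referenced to the USP Posterior Pituitary Reference Standard.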

Rattus norvegicus [2] = organism: Rattus norvegicus; assay: Vasopressor activity in phenoxybenzamine-treated rat; assay type: functional
Outline: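 Phenoxybenzamine-treated rats under urethane anesthesia. Potency referenced to the USP Posterior Pituitary Reference Standard.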

[3] = Oxytocic activity in isolated rat uterus strips in Mg2+-free van Dyke-Hastings solution
[4] = Stability of the compound in 0.2 M potassium phosphate buffer at […] assessed as hydrolysis by measuring Tyr level in presence of alpha-amylase preparation and cyclohexadiene; assay type: ADME
Outline: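 Aspergillus oryzae α-amylase preparation, 1 mg per 0.9 µmol peptide, in potassium phosphate buffer pH 7, with 1,4-cyclohexadiene (10 µL) and toluene, under N2, 37 °C, 17 h. Adjusted to pH 2.2 for amino acid analysis. Phe from a control of constituent amino acids plus enzyme subtracted to give Phe in residue 3.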

[5] = Stability of the compound in potassium phosphate buffer at pH 7 assessed as hydrolysis by measuring Phe level in presence of alpha-amylase preparation and cyclohexadiene
[6] = Stability of the compound in potassium phosphate buffer at pH 7 assessed as hydrolysis by measuring DiHPe level in presence of alpha-amylase preparation and cyclohexadiene
[7] = Stability of the compound in 0.2 M potassium phosphate buffer at pH 7.7 assessed as hydrolysis by measuring Ile/Phe + DiHPe level in presence of alpha-amylase preparation; assay type: ADME
[8] = Stability of the compound in 0.2 M potassium phosphate buffer at pH 7.7 assessed as hydrolysis by measuring Tyr level in presence of alpha-amylase preparation; assay type: ADME
[9] = Stability of the compound in 0.2 M potassium phosphate buffer at pH 7.7 assessed as hydrolysis by measuring Leu/Lys level in presence of alpha-amylase preparation; assay type: ADME
[10] = Stability of the compound in 0.2 M potassium phosphate buffer at pH 7.7 assessed as hydrolysis by measuring Gly level in presence of alpha-amylase preparation; assay type: ADME
[11] = Stability of the compound in 0.2 M potassium phosphate buffer at pH 7.7 assessed as hydrolysis by measuring Ile/Phe + DiHPe level in presence of pronase; assay type: ADME
Outline: (§1)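 Pronase digest in 0.2 M potassium phosphate buffer, pH 7.7, substrate:enzyme 5:1. Half the enzyme added at start and half after 18 h at 37 °C, then incubated 4 h more. Released amino acids quantified by amino acid analysis.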

[12] = Stability of the compound in 0.2 M potassium phosphate buffer at pH 7.7 assessed as hydrolysis by measuring Leu/Lys level in presence of pronase; assay type: ADME; outline: as §1
[13] = Stability of the compound in 0.2 M potassium phosphate buffer at pH 7.7 assessed as hydrolysis by measuring Gly level in presence of pronase; assay type: ADME; outline: as §1
[14] = Stability of the compound in 0.2 M potassium phosphate buffer at pH 7.7 assessed as hydrolysis by measuring Asn/Gln level in presence of pronase; assay type: ADME; outline: as §1
[15] = Stability of the compound in 0.2 M potassium phosphate buffer at pH 7.7 assessed as hydrolysis by measuring Asn/Gln level in presence of alpha-amylase preparation; assay type: ADME
[16] = Stability of the compound in 0.2 M potassium phosphate buffer at pH 7.7 assessed as hydrolysis by measuring Tyr level in presence of pronase; assay type: ADME; outline: as §1

SMILES	Activity (Gallus gallus) [U/mg]	Activity (Rattus norvegicus [1]) [U/mg]	Activity (Rattus norvegicus [2]) [U/mg]	Activity [3] [U/mg]	Drug degradation [4] [mol%]	Drug degradation [5] [mol%]	Drug degradation [6] [mol%]	Drug degradation [7] [mol%]	Drug degradation [8] [mol%]	Drug degradation [9] [mol%]	Drug degradation [10] [mol%]	Drug degradation [11] [mol%]	Drug degradation [12] [mol%]	Drug degradation [13] [mol%]	Drug degradation [14] [mol%]	Drug degradation [15] [mol%]	Drug degradation [16] [mol%]
NCCCC[C@H](NC(=O)[C@@H]1CCCN1C(=O)[C@@H]1CSSC[C@H](N)C(=O)N[C@@H](Cc2ccc(O)cc2)C(=O)N[C@@H](Cc2cccs2)C(=O)N[C@@H](CCC(N)=O)C(=O)N[C@@H](CC(N)=O)C(=O)N1)C(=O)NCC(N)=O (H-CY[2Thi]QNCPKG-NH2; disulfide 1-6)	87	332	243	19	–	–	–	–	–	–	–	–	–	–	–	–	–
NCCCC[C@H](NC(=O)[C@@H]1CCCN1C(=O)[C@@H]1CSSC[C@H](N)C(=O)N[C@@H](Cc2ccc(O)cc2)C(=O)N[C@@H](CC2=CCC=CC2)C(=O)N[C@@H](CCC(N)=O)C(=O)N[C@@H](CC(N)=O)C(=O)N1)C(=O)NCC(N)=O (H-CY[X1]QNCPKG-NH2; disulfide 1-6)	–	125	129	6	89	8.7	66	–	–	–	–	–	–	–	–	–	–
CC[C@H](C)[C@@H]1NC(=O)[C@H](Cc2ccc(O)cc2)NC(=O)[C@@H](N)CSSC[C@@H](C(=O)N2CCC[C@H]2C(=O)N[C@@H](CCCNC(=N)N)C(=O)NCC(N)=O)NC(=O)[C@H](CC(N)=O)NC(=O)[C@H](CCC(N)=O)NC1=O [ARGIPRESTOCIN] (H-CYIQNCPRG-NH2; disulfide 1-6)	286	245	243	114	–	–	–	–	–	–	–	–	–	–	–	–	–
NCCCC[C@H](NC(=O)[C@@H]1CCCN1C(=O)[C@@H]1CSSC[C@H](N)C(=O)N[C@@H](Cc2ccc(O)cc2)C(=O)N[C@@H](Cc2ccccc2)C(=O)N[C@@H](CCC(N)=O)C(=O)N[C@@H](CC(N)=O)C(=O)N1)C(=O)NCC(N)=O [LYPRESSIN]	40	212	258	5	–	–	–	113	100	101	73	–	–	–	–	–	–
CC[C@H](C)[C@@H]1NC(=O)[C@H](Cc2ccc(O)cc2)NC(=O)[C@@H](N)CSSC[C@@H](C(=O)N2CCC[C@H]2C(=O)N[C@@H](CC(C)C)C(=O)NCC(N)=O)NC(=O)[C@H](CC(N)=O)NC(=O)[C@H](CCC(N)=O)NC1=O [OXYTOCIN]	–	–	–	–	–	–	–	72	63	77	63	54	60	36	76	110	70
N=C(N)NCCC[C@H](NC(=O)[C@@H]1CCCN1C(=O)[C@@H]1CSSC[C@H](N)C(=O)N[C@@H](Cc2ccc(O)cc2)C(=O)N[C@@H](Cc2ccccc2)C(=O)N[C@@H](CCC(N)=O)C(=O)N[C@@H](CC(N)=O)C(=O)N1)C(=O)NCC(N)=O [VASOPRESSIN]	57	429	380	16	–	–	–	–	–	–	–	–	–	–	–	–	–
